ChEMBL document CHEMBL4732082, “Development of novel benzimidazole-derived neddylation inhibitors for suppressing tumor growth invitro and invivo” (Eur J Med Chem, 2021)

Legend:
[1] = target: T1, NEDD8-activating enzyme E1 catalytic subunit (Homo sapiens, UniProt Q8TBC4); assay: Inhibition of NAE (unknown origin)-mediated neddylation assessed as suppression of cullin1-Nedd8 adduct formation preincubated for 10 mins followed by ATP addition and measured after 30 mins by immunoblot analysis
T1 sequence (Q8TBC4 whole entry): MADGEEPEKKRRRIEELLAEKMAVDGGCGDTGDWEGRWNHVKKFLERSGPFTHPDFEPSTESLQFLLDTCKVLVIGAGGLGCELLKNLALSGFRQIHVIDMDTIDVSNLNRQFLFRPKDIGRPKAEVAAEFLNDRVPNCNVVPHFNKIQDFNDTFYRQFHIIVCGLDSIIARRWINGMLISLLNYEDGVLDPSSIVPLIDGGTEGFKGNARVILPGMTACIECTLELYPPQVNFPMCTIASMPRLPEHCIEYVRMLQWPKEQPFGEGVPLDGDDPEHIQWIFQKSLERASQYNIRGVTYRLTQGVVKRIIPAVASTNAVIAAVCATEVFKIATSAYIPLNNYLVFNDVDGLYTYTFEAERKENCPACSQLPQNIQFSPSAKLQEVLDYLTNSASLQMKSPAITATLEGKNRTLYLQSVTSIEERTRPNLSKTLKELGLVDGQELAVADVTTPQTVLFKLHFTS

[2] = Toxicity in nude mouse assessed as effect on body weight at 30 mg/kg, qd after 24 days; assay type: organism-based; settings: in vivo, 576 h, time 24 day
Outline: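 Female nude mice were inoculated subcutaneously with 2×10^6 A549 cells in 0.1 mL PBS. At tumor volume 70–100 mm³, mice were randomized into 5 groups of 6. Dosing was ip or oral gavage, once daily on a 5-days-on/2-days-off schedule, with 10% 2-hydroxypropyl-β-cyclodextrin/water as vehicle control. Body weight and tumor volume were measured every two days; tumors were weighed at sacrifice. Significance by two-tailed Student's t-test.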

IC50 [1]: 16.4 µM
SMILES: CCOc1nc2cccc(C(=O)OC(C)OC(=O)OC3CCCCC3)c2n1Cc1ccc(-c2ccccc2-c2nnn[nH]2)cc1 (configuration not stated) [CANDESARTAN CILEXETIL]
Activity [2]: Non-Toxic
